In brackets after ≈: the same amount, converted by molar mass.
Assays:
[1] = test system: Staphylococcus epidermidis; assay: Antibacterial activity against methicillin-sensitive Staphylococcus epidermidis after 16 hrs by NCCLS agar dilution method; assay type: functional
How it was run: (§1)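 Agar dilution MIC. Stocks were 320 μg/mL in 50% aqueous DMSO, 2-fold serially diluted in sterile water, then diluted 10-fold into Mueller–Hinton agar to give 16–0.03125 μg/mL final. Organisms were grown in MH broth at 35 °C for 8 h and adjusted to 0.5 McFarland. They were spotted onto drug-containing plates with a multipoint inoculator and incubated at 35 °C for 16 h. Linezolid was the positive control.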

[2] = test system: Staphylococcus epidermidis; assay: Antibacterial activity against methicillin-resistant Staphylococcus epidermidis after 16 hrs by NCCLS agar dilution method; assay type: functional; how it was run: as §1
Enterococcus faecalis [3] = assay: Ratio of linezolid MIC to compound MIC for linezolid-resistant Enterococcus faecalis; assay type: functional
How it was run: (§2)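 Agar dilution per NCCLS, with linezolid tested alongside as control. Compounds were diluted 2-fold in sterile water, then 10-fold into Mueller–Hinton agar (final 16–0.03125 μg/mL). Strains (E. faecalis 3, E. faecium 3, S. aureus 3, S. epidermidis 1) were grown in MH broth at 35 °C for 8 h, adjusted to 0.5 McFarland, multipoint-inoculated, and incubated at 35 °C for 16 h. The ratio is linezolid MIC over compound MIC.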

Enterococcus faecium [4] = assay: Ratio of linezolid MIC to compound MIC for linezolid-resistant Enterococcus faecium; assay type: functional; how it was run: as §2
[5] = Oral bioavailability in Sprague-Dawley rat at 15 mg/kg; assay type: ADME, organism-based; conditions: in vivo
How it was run: (§3)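 Rats were dosed orally or by intravenous injection. For prodrugs, all parameters were based on the active parent antibacterial detected in plasma, and each prodrug dose was also given as an equivalent parent dose. Parameters were Cmax, Tmax, elimination T1/2, AUC from the concentration–time curve, clearance and oral bioavailability F.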

Enterococcus faecium [6] = assay: Antibacterial activity against linezolid-resistant Enterococcus faecium after 16 hrs by NCCLS agar dilution method; assay type: functional; how it was run: as §1
Staphylococcus aureus [7] = assay: Antibacterial activity against methicillin-sensitive Staphylococcus aureus after 16 hrs by NCCLS agar dilution method; assay type: functional; how it was run: as §1
Staphylococcus aureus [8] = assay: Antibacterial activity against Staphylococcus aureus ATCC 29213 after 16 hrs by NCCLS agar dilution method; assay type: functional; conditions: ATCC 29213, 16 h; how it was run: as §1
Staphylococcus aureus [9] = assay: Ratio of linezolid MIC to compound MIC for linezolid-resistant Staphylococcus aureus; assay type: functional; how it was run: as §2
Staphylococcus aureus [10] = assay: Antibacterial activity against methicillin-resistant Staphylococcus aureus after 16 hrs by NCCLS agar dilution method; assay type: functional; how it was run: as §1
[11] = AUC in Sprague-Dawley rat at 5 mg/kg, iv by LC-MS analysis; assay type: ADME, organism-based; parameters: dose 5 mg/kg, route intravenous; conditions: plasma
How it was run: (§4)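 Rats dosed orally or by intravenous injection. AUC is the area under the plasma concentration–time curve. For the prodrug entries, all PK values were based on the amount of the active parent antibacterial detected, not the administered prodrug.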

Staphylococcus aureus [12] = assay: Antibacterial activity against linezolid-resistant Staphylococcus aureus after 16 hrs by NCCLS agar dilution method; assay type: functional; how it was run: as §1
[13] = Clearance in Sprague-Dawley rat at 5 mg/kg, iv by LC-MS analysis; assay type: ADME, organism-based; parameters: dose 5 mg/kg, route intravenous; conditions: in vivo
How it was run: (§5)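 Rats received the compound by intravenous injection, with oral dosing run in parallel. Clearance (CLz) is reported in L/h/kg. Elimination half-life (T1/2) is reported in h and was taken from the plasma concentration–time profile.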

[14] = Elimination half life in Sprague-Dawley rat at 15 mg/kg, po by LC-MS analysis; assay type: ADME, organism-based; parameters: dose 15 mg/kg, route oral; conditions: in vivo, read-out: beta t1/2 (converted); how it was run: as §3
[15] = Elimination half life in Sprague-Dawley rat at 5 mg/kg, iv by LC-MS analysis; assay type: ADME, organism-based; parameters: dose 5 mg/kg, route intravenous; conditions: in vivo, read-out: beta t1/2 (converted); how it was run: as §5
[16] = Cmax in Sprague-Dawley rat at 15 mg/kg, po by LC-MS analysis; assay type: ADME, organism-based; parameters: dose 15 mg/kg, route oral; conditions: in vivo; how it was run: as §3
[17] = test system: Staphylococcus epidermidis; assay: Ratio of linezolid MIC to compound MIC for linezolid-resistant Staphylococcus epidermidis; assay type: functional; how it was run: as §2
Streptococcus pneumoniae = assay: Antibacterial activity against penicillin-resistant Streptococcus pneumoniae after 16 hrs by NCCLS agar dilution method; assay type: functional; how it was run: as §1
[18] = molecular target: Voltage-gated inwardly rectifying potassium channel KCNH2 (Homo sapiens, UniProt Q12809)
Enterococcus faecalis [19] = assay: Antibacterial activity against Enterococcus faecalis after 16 hrs by NCCLS agar dilution method; assay type: functional
How it was run: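 Agar dilution MIC per NCCLS, 6 E. faecalis strains. Stock was 320 μg/mL in 50% water/DMSO, serially 2-fold diluted in sterile water, then 10-fold into Mueller–Hinton agar to give 16–0.03125 μg/mL final. Inocula came from MH broth cultures grown 8 h at 35 °C, adjusted to 0.5 McFarland and spotted by multipoint inoculator. Plates were read after 16 h at 35 °C.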

Enterococcus faecalis [20] = assay: Antibacterial activity against linezolid-resistant Enterococcus faecalis after 16 hrs by NCCLS agar dilution method; assay type: functional; how it was run: as §1
[21] = Tmax in Sprague-Dawley rat at 15 mg/kg, po by LC-MS analysis; assay type: ADME, organism-based; parameters: dose 15 mg/kg, route oral; conditions: in vivo; how it was run: as §3
[22] = test system: Staphylococcus epidermidis; assay: Antibacterial activity against linezolid-resistant Staphylococcus epidermidis after 16 hrs by NCCLS agar dilution method; assay type: functional; how it was run: as §1
[23] = AUC in Sprague-Dawley rat at 15 mg/kg, po by LC-MS analysis; assay type: ADME, organism-based; parameters: dose 15 mg/kg, route oral; conditions: plasma; how it was run: as §4
Rattus norvegicus [24] = assay: AUC in Sprague-Dawley rat at 5.6 mg/kg, iv by LC-MS analysis; assay type: ADME, organism-based, Plasma; parameters: dose 5.6 mg/kg, route intravenous; conditions: in vivo; how it was run: as §3
Rattus norvegicus [25] = assay: Oral bioavailability in Sprague-Dawley rat at 10 mg/kg; assay type: ADME, organism-based; conditions: in vivo; how it was run: as §3
[26] = Elimination half life in Sprague-Dawley rat at 5.6 mg/kg, iv by LC-MS analysis; assay type: ADME, organism-based; parameters: dose 5.6 mg/kg, route intravenous; conditions: in vivo, read-out: beta t1/2 (converted); how it was run: as §3
[27] = Cmax in Sprague-Dawley rat at 10 mg/kg, po by LC-MS analysis; assay type: ADME, organism-based; parameters: dose 10 mg/kg, route oral; conditions: in vivo; how it was run: as §3
[28] = Elimination half life in Sprague-Dawley rat at 10 mg/kg, po by LC-MS analysis; assay type: ADME, organism-based; parameters: dose 10 mg/kg, route oral; conditions: in vivo, read-out: beta t1/2 (converted); how it was run: as §3
Rattus norvegicus [29] = assay: AUC in Sprague-Dawley rat at 10 mg/kg, po by LC-MS analysis; assay type: ADME, organism-based, Plasma; parameters: dose 10 mg/kg, route oral; conditions: in vivo; how it was run: as §3
[30] = Tmax in Sprague-Dawley rat at 10 mg/kg, po by LC-MS analysis; assay type: ADME, organism-based; parameters: dose 10 mg/kg, route oral; conditions: in vivo; how it was run: as §3
[31] = Elimination half life in Sprague-Dawley rat at 50 mg/kg, po by LC-MS analysis; assay type: ADME, organism-based; parameters: dose 50 mg/kg, route oral; conditions: in vivo, read-out: beta t1/2 (converted); how it was run: as §3
[32] = Cmax in Sprague-Dawley rat at 50 mg/kg, po by LC-MS analysis; assay type: ADME, organism-based; parameters: dose 50 mg/kg, route oral; conditions: in vivo; how it was run: as §3
[33] = AUC in Sprague-Dawley rat at 50 mg/kg, po by LC-MS analysis; assay type: ADME, organism-based; parameters: dose 50 mg/kg, route oral; conditions: plasma; how it was run: as §3
[34] = Tmax in Sprague-Dawley rat at 50 mg/kg, po by LC-MS analysis; assay type: ADME, organism-based; parameters: dose 50 mg/kg, route oral; conditions: in vivo; how it was run: as §3

Sequence of Voltage-gated inwardly rectifying potassium channel KCNH2 (Q12809 whole entry): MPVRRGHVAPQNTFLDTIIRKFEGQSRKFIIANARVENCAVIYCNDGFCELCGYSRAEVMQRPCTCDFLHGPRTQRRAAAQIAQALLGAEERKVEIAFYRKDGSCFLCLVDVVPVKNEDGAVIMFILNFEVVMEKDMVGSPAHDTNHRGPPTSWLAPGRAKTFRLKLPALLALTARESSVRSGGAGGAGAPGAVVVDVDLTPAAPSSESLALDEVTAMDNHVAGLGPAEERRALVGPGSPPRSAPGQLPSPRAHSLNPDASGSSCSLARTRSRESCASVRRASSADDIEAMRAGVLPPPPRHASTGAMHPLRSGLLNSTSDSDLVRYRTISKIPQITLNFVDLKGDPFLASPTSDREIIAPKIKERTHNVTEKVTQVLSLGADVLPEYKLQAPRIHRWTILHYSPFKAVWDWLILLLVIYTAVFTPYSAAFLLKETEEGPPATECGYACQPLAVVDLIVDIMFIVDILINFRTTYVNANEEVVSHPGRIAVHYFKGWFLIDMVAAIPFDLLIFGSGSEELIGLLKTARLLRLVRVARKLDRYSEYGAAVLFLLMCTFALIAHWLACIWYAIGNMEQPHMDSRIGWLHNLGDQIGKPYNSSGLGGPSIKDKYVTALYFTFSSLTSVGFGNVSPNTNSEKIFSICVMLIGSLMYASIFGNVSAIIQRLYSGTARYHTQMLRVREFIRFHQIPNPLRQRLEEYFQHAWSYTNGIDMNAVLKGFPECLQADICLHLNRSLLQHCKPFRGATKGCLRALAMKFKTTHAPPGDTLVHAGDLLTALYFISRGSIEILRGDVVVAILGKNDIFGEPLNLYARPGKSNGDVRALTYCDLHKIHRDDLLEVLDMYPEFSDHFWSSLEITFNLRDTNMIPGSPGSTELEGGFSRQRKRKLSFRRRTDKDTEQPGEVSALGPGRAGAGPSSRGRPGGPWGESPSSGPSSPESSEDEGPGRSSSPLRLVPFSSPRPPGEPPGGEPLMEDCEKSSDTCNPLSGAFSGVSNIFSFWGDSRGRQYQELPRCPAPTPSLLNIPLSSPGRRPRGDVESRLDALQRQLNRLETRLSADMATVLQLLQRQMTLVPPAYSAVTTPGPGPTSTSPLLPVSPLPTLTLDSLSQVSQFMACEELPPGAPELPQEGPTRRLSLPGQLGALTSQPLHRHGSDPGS

CN1C[C@@H](c2ccc(-c3ccc4c(c3)OC[C@H]3[C@H](CO)OC(=O)N43)cn2)OC1=O
MIC [1]: 0.25 µg/mL (≈ 0.629 µM) | MIC [2]: 0.25 µg/mL (≈ 0.629 µM) | Ratio (Enterococcus faecalis [3]): 4 | Ratio (Enterococcus faecium [4]): 4 | bioavailability [5]: 44.8% | MIC (Enterococcus faecium [6]): 2 µg/mL (≈ 5.03 µM) | MIC (Staphylococcus aureus [7]): 0.5 µg/mL (≈ 1.26 µM) | MIC (Staphylococcus aureus [8]): 0.5 µg/mL (≈ 1.26 µM) | Ratio (Staphylococcus aureus [9]): 4 | MIC (Staphylococcus aureus [10]): 0.5 µg/mL (≈ 1.26 µM) | AUC [11]: 1560 ng·h/mL | MIC (Staphylococcus aureus [12]): 4 µg/mL (≈ 10.1 µM) | clearance [13]: 53.7 mL/min/kg | half-life [14]: 1.93 h | half-life [15]: 2.51 h | Cmax [16]: 809 ng/mL | Ratio [17]: 4 | MIC (Streptococcus pneumoniae): 0.5 µg/mL (≈ 1.26 µM) | IC50 [18]: > 40 µM | MIC (Enterococcus faecalis [19]): 1 µg/mL (≈ 2.52 µM) | MIC (Enterococcus faecalis [20]): 2 µg/mL (≈ 5.03 µM) | Tmax [21]: 1 h | MIC [22]: 2 µg/mL (≈ 5.03 µM) | AUC [23]: 2170 ng·h/mL

O=C1OC(CO)CN1c1ccc(-c2ccc3c(c2)OC[C@H]2[C@H](CO)OC(=O)N32)cn1 (stereo partly drawn)
AUC (Rattus norvegicus [24]): 2800 ng·h/mL | MIC [1]: 0.25 µg/mL (≈ 0.605 µM) | MIC [2]: 0.5 µg/mL (≈ 1.21 µM) | F (Rattus norvegicus [25]): 27.5% | half-life [26]: 1.08 h | MIC (Enterococcus faecium [6]): 4 µg/mL (≈ 9.68 µM) | MIC (Staphylococcus aureus [7]): 0.5 µg/mL (≈ 1.21 µM) | MIC (Staphylococcus aureus [8]): 0.5 µg/mL (≈ 1.21 µM) | MIC (Staphylococcus aureus [10]): 0.5 µg/mL (≈ 1.21 µM) | MIC (Staphylococcus aureus [12]): 8 µg/mL (≈ 19.4 µM) | Cmax [27]: 332 ng/mL | half-life [28]: 2.25 h | AUC (Rattus norvegicus [29]): 1491 ng·h/mL | Tmax [30]: 0.38 h | MIC (Streptococcus pneumoniae): 0.5 µg/mL (≈ 1.21 µM) | IC50 [18]: > 40 µM | MIC (Enterococcus faecalis [19]): 0.5 µg/mL (≈ 1.21 µM) | MIC (Enterococcus faecalis [20]): 4 µg/mL (≈ 9.68 µM) | MIC [22]: 4 µg/mL (≈ 9.68 µM)

N#Cc1ccc(-c2ccc3c(c2)OC[C@H]2[C@H](CO)OC(=O)N32)cn1
MIC [1]: 0.25 µg/mL (≈ 0.773 µM) | MIC [2]: 0.125 µg/mL (≈ 0.387 µM) | half-life [31]: 4.69 h | MIC (Enterococcus faecium [6]): 2 µg/mL (≈ 6.19 µM) | MIC (Staphylococcus aureus [7]): 0.25 µg/mL (≈ 0.773 µM) | MIC (Staphylococcus aureus [8]): 0.25 µg/mL (≈ 0.773 µM) | MIC (Staphylococcus aureus [10]): 0.25 µg/mL (≈ 0.773 µM) | MIC (Staphylococcus aureus [12]): 4 µg/mL (≈ 12.4 µM) | MIC (Streptococcus pneumoniae): 0.25 µg/mL (≈ 0.773 µM) | MIC (Enterococcus faecalis [19]): 1 µg/mL (≈ 3.09 µM) | Cmax [32]: 3020 ng/mL | MIC (Enterococcus faecalis [20]): 2 µg/mL (≈ 6.19 µM) | AUC [33]: 33400 ng·h/mL | MIC [22]: 4 µg/mL (≈ 12.4 µM) | Tmax [34]: 4.5 h
